Assay results published in ChEMBL document CHEMBL5625186, “Synthesis, cytotoxicity, antioxidant activity and molecular modeling of new NSAIDs-EBS derivatives” (Eur J Med Chem, 2023).
Activity calls are given as the source filed them. The calls are words filed in the database; no cut-off is given here.

Tests used:
DNA = assay: Induction of bleomycin-dependent DNA (unknown origin) damage assessed as absorbance at 0.1 mg/ml measured after 1 hr; assay type: nucleic-acid assay
Procedure, shortened: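 The bleomycin-iron/DNA mixture was incubated at 37 °C for 1 h and stopped with 0.1 M EDTA. Colour was developed with 1% TBA plus 25% HCl at 80 °C for 30 min. After ice cooling, DNA damage was read as the increase in absorbance at 532 nm. L-ascorbic acid served as the positive control.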

[1] = Antioxidant activity assessed as DPPH radical scavenging activity incubated for 30 mins under dark condition relative to control; assay type: functional; design: concentration or dose not given beside the values
Procedure, shortened: (§1)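 Compounds at a range of concentrations were mixed with DPPH solution and kept 30 min in the dark. Absorbance was read at 517 nm. % activity = [(control A − sample A)/control A] × 100. Vitamin C and ebselen served as positive controls and DMSO as the negative control. Fold is expressed relative to vitamin C (set as 1). Values are mean ± SD of three independent experiments.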

BGC-823 = assay: Cytotoxicity against human BGC-823 cells measured after 24 to 72 hrs by MTT assay; assay type: functional, cell-based
Procedure, shortened: (§2)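 Cells were grown in RPMI 1640 with 10% FBS and penicillin/streptomycin at 37 °C, 5% CO2. They were seeded at 1×10^4 cells/well and allowed to attach for 24 h. Compounds at various concentrations were then applied for 24, 48 or 72 h (DMSO below 1.25%). MTT (5.0 mg/mL) was added 3 h before the end, formazan was dissolved in DMSO and OD was read at 570 nm. Doxorubicin served as reference. Data are mean ± SD, n=3.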

SW480 = assay: Cytotoxicity against human SW480 cells measured after 24 to 72 hrs by MTT assay; assay type: functional, cell-based; procedure, shortened: as §2
MCF7 = assay: Cytotoxicity against human MCF7 cells measured after 24 to 72 hrs by MTT assay; assay type: functional, cell-based; procedure, shortened: as §2
[2] = Potency index, ratio of test compound to vitamin C antioxidant activity assessed as DPPH radical scavenging activity incubated for 30 mins under dark condition; assay type: functional; procedure, shortened: as §1
HeLa = assay: Cytotoxicity against human HeLa cells measured after 24 to 72 hrs by MTT assay; assay type: functional, cell-based; procedure, shortened: as §2
[3] = Antioxidant activity assessed as glutathione peroxidase-like activity at 41 mM measured over 3 mins; assay type: functional
Procedure, shortened: (§3)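 GPx-like rate measured from GSH/glutathione reductase/NADPH coupling in 50 mM phosphate buffer with 0.1% Triton X-100. The compound was added from a 41 mM solution, and the reaction was started with H2O2 (0.8 mM). A340 was followed for 3 min and expressed as ΔA/min. Values were corrected for the H2O2 + GSH background, and for the compound's own absorbance if coloured. Ebselen (41 mM) served as reference.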

[4] = molecular target: T1, Thioredoxin reductase 1, cytoplasmic (Rattus norvegicus, UniProt O89049); assay: Inhibition of rat TrxR1 using DTNB as substrate preincubated for 15 mins followed by substrate addition and measured for 20 mins by colorimetric method
T1 sequence (O89049 whole entry): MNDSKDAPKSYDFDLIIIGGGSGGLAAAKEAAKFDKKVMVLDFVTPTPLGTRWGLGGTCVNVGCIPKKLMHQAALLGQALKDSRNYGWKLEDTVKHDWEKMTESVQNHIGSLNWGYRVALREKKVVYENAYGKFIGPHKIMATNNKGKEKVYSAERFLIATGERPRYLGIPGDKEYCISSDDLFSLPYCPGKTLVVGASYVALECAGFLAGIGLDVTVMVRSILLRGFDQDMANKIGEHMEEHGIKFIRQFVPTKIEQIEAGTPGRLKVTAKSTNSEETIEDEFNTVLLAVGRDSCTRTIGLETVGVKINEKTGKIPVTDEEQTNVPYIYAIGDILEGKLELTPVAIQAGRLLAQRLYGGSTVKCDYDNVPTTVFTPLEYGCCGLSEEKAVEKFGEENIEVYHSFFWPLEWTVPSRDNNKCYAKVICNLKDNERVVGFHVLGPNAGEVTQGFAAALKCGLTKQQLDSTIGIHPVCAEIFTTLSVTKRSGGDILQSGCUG
Procedure, shortened: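 Rat TrxR1 (5 nM) was used in 100 mM potassium phosphate pH 7.0 with 1 mM EDTA, 0.1 mg/ml BSA and 0.2 mM NADPH. […] DTNB was then added and the A412 increase was monitored for 20 min.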

A549 = assay: Cytotoxicity against human A549 cells measured after 24 to 72 hrs by MTT assay; assay type: functional, cell-based; procedure, shortened: as §2
[5] = Antioxidant activity assessed as glutathione peroxidase-like activity at 41 mM measured over 3 mins relative to ebselen glutathione peroxidase-like activity; assay type: functional; procedure, shortened: as §3

| SMILES | EC50 [4] [µM] | Activity (DNA) | inhibition [1] [%] | IC50 (BGC-823) [µM] | IC50 (SW480) [µM] | IC50 (MCF7) [µM] | Ratio [2] | IC50 (HeLa) [µM] | Activity [3] | IC50 (A549) [µM] | fold change (FC) [5] |
| --- | --- | --- | --- | --- | --- | --- | --- | --- | --- | --- | --- |
| COc1ccc2c(c1)c(CC(=O)NCc1ccc(-n3[se]c4ccccc4c3=O)cc1)c(C)n2C(=O)c1ccc(Cl)cc1 | 15.7 | 101 | 78.7 | 9.2 | 7.5 | 11.3 | 0.8 | 14.3 | Active | 10.3 |  |
| O=C1O[C@H]([C@@H](O)CO)C(O)=C1O |  | 292 | 97.2 |  |  |  |  |  |  |  |  |
| CC(C(=O)NCCn1[se]c2ccccc2c1=O)c1ccc(-c2ccccc2)c(F)c1 (centres undefined) | 28.5 | 85.7 | 42.5 | 9.5 | 11.3 | 14.9 | 0.4 | 10.4 | Active | 13.6 |  |
| CC(=O)Oc1ccccc1C(=O)O [ASPIRIN] |  |  |  | > 50 | > 50 | > 50 |  | > 50 |  | > 50 |  |
| CC(C(=O)NCCn1[se]c2ccccc2c1=O)c1cccc(C(=O)c2ccccc2)c1 (centres undefined) | 23.6 | 87.6 | 33.3 | 13.6 | 14.6 | 10.3 | 0.3 | 11.3 | Active | 15.6 |  |
| CC(=O)Oc1ccccc1C(=O)NCCn1[se]c2ccccc2c1=O | 21.4 | 91.4 | 41.4 | 11.4 | 14.2 | 14.5 | 0.4 | 12.7 | Active | 10.6 |  |
| COc1ccc2cc([C@H](C)C(=O)O)ccc2c1 [NAPROXEN] |  |  |  | > 50 | > 50 | > 50 |  | > 50 |  | > 50 |  |
| CCC1(CC)OCCc2c1[nH]c1c(CC(=O)NCc3ccc(-n4[se]c5ccccc5c4=O)cc3)cccc21 | 17.1 | 97.4 | 52.1 | 9.8 | 12.3 | 8.8 | 0.5 | 12.6 |  | 9.8 |  |
| O=c1c2ccccc2[se]n1-c1ccccc1 [EBSELEN] |  |  |  | > 50 | > 50 | > 50 |  | > 50 |  | > 50 |  |
| CC(C)Cc1ccc(C(C)C(=O)O)cc1 (centres undefined) [IBUPROFEN] |  |  |  | > 50 | > 50 | > 50 |  | > 50 |  | > 50 |  |
| Cc1cccc(Nc2ccccc2C(=O)NCCn2[se]c3ccccc3c2=O)c1C | 26.6 | 72.4 | 37.4 | 6.5 | 7.2 | 5.3 | 0.4 | 8.8 | Active | 5.2 |  |
| COc1cccc2c1C(=O)c1c(O)c3c(c(O)c1C2=O)C[C@@](O)(C(=O)CO)C[C@@H]3O[C@H]1C[C@H](N)[C@H](O)[C@H](C)O1 [DOXORUBICIN] |  |  |  | 9.8 | 12.4 | 12.8 |  | 11.5 |  | 9.4 |  |
| COc1ccc2c(c1)c(CC(=O)NCCn1[se]c3ccccc3c1=O)c(C)n2C(=O)c1ccc(Cl)cc1 | 24.5 | 92.4 | 27.3 | 17.4 | 14.3 | 10.3 | 0.3 | 13.6 | Active | 11.2 |  |
| COc1ccc2cc(C(C)C(=O)NCc3ccc(-n4[se]c5ccccc5c4=O)cc3)ccc2c1 (centres undefined) | 14.6 | 82.8 | 68.6 | 13.5 | 7.4 | 13.8 | 0.7 | 9.7 | Active | 11.4 |  |
| CC1=C(CC(=O)NCCn2[se]c3ccccc3c2=O)c2cc(F)ccc2/C1=C\c1ccc([S+](C)[O-])cc1 (centres undefined) | 27 | 68.4 | 29 | 16.6 | 10.4 | 14.4 | 0.3 | 11.3 | Active | 13.3 |  |

Further compounds by falling EC50 [4], results first:

| EC50 [4] [µM] | SMILES | Activity (DNA) | inhibition [1] [%] | IC50 (BGC-823) [µM] | IC50 (SW480) [µM] | IC50 (MCF7) [µM] | Ratio [2] | IC50 (HeLa) [µM] | Activity [3] | IC50 (A549) [µM] | fold change (FC) [5] |
| --- | --- | --- | --- | --- | --- | --- | --- | --- | --- | --- | --- |
| 28.4 | COc1ccc2cc(C(C)C(=O)NCCn3[se]c4ccccc4c3=O)ccc2c1 (centres undefined) | 123 | 28.6 | 13.5 | 15.7 | 16.5 | 0.3 | 8.8 | Active | 14.7 |  |
| 24.8 | O=C(NCCn1[se]c2ccccc2c1=O)c1ccccc1Nc1cccc(C(F)(F)F)c1 | 77.7 | 41.7 | 11.4 | 9.4 | 12.6 | 0.4 | 15.2 | Active | 12.2 |  |
| 23.5 | C=C(C(=O)NCCn1[se]c2ccccc2c1=O)c1ccc(CC(C)C)cc1 | 68.4 | 33.5 | 12.5 | 11.4 | 15.7 | 0.3 | 10.6 | Active | 9.4 |  |
| 19.6 | CC(C(=O)NCc1ccc(-n2[se]c3ccccc3c2=O)cc1)c1cccc(C(=O)c2ccccc2)c1 (centres undefined) | 85.3 | 31.3 | 11.2 | 12.5 | 8.4 | 0.3 | 9.2 |  | 13.2 |  |
| 17.2 | CC(C)Cc1ccc(C(C)C(=O)NCc2ccc(-n3[se]c4ccccc4c3=O)cc2)cc1 (centres undefined) | 106 | 42.6 | 7.5 | 10.4 | 12.4 | 0.4 | 9.3 | Active | 8.1 |  |
| 14.3 | Cc1cccc(Nc2ccccc2C(=O)NCc2ccc(-n3[se]c4ccccc4c3=O)cc2)c1C | 72.4 | 54.3 | 3.4 | 4.5 | 4.2 | 0.5 | 3.8 | Active | 3.6 |  |
| 11.5 | O=C(NCc1ccc(-n2[se]c3ccccc3c2=O)cc1)c1ccccc1Nc1cccc(C(F)(F)F)c1 | 56.1 | 51.5 | 8.4 | 13.7 | 14.2 | 0.5 | 7.5 |  | 12.7 |  |
| 11.2 | CC(C(=O)NCc1ccc(-n2[se]c3ccccc3c2=O)cc1)c1ccc(-c2ccccc2)c(F)c1 (centres undefined) | 57.3 | 58.2 | 6.5 | 8.3 | 11.3 | 0.6 | 9.5 | Active | 12.3 |  |
| 10.4 | CC1=C(CC(=O)NCc2ccc(-n3[se]c4ccccc4c3=O)cc2)c2cc(F)ccc2/C1=C\c1ccc([S+](C)[O-])cc1 (centres undefined) | 72.4 | 42.9 | 9.5 | 9.8 | 7.4 | 0.4 | 8.4 |  | 8.3 |  |
| 8.8 | CC(=O)Oc1ccccc1C(=O)NCc1ccc(-n2[se]c3ccccc3c2=O)cc1 | 108 | 57.3 | 2.4 | 2.8 | 1.5 | 0.5 | 1.7 | Active | 2.1 | < 3 |
